PABP1 MLLE inh: inhibitors of microRNA-mediated deadenylation, human PABP1 MLLE binding; P11940; GST-MLLE / FITC-PAM2 fluorescence polarization; inhibition, % at 20 µM; 0.36% of 360,000 active; AID 588489; in the data active means inhibition above about 35%, passing the limit was not always enough;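 further: plate controls were DMSO wells with GST-MLLE for no effect and wells lacking GST-MLLE protein for full effect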
RBBP9 inhibitor: blocks human serine hydrolase RBBP9. inhibition, % at 7.94 µM. AID 1515. O75884. recombinant RBBP9, FP-Rh probe fluorescence polarization. 0.2% of 220,000 active;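 active means inhibition above the campaign mean of all tested compounds plus 3 SD, cut at about 14% in these data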;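 further: plate controls were DMSO wells with RBBP9 for no effect and wells lacking RBBP9 protein for full effect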
Target sequence (O75884 whole entry, looked up): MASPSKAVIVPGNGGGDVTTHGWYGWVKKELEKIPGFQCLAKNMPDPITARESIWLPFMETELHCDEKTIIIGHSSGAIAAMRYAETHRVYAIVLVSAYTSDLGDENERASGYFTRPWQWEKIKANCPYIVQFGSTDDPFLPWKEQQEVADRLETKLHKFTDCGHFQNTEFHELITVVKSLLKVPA
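Test system: recombinant human RBBP9. Quantity: 2.5 µM RBBP9 dispensing solution, before mixing. Detection: FP readout at 525/598 nm. Reagent: Serine-hydrolase probe FP-Rh, 375 nM pre-mixing. Measure: % inhibition. Control set: DMSO-treated enzyme wells and wells lacking RBBP9. Buffer or medium: Tris-NaCl-Pluronic buffer, pH 8.0. Times: preincubation 30 min plus labeling 45 min at 25 °C.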
PABP polyA inh: PABP-poly(A) binding inhibition; P11940; PABP-poly(A) RNA binding, fluorescence polarization; calls only at 35 µM; 1% of 290,000 active;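 further: calls also rest on retests at 20 µM and on dose response follow-up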
TCR CD3 inh: inhibitors of human TCR-CD3 interaction. TAMRA-labeled TCR probe fluorescence, biochemical. inhibition, % at 9.4 µM. 0.37% of 360,000 active. AID 651800; in the data active means inhibition above about 19%;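 further: recombinant mutant TCR 2C K166C tagged with TAMRA read by polarization; 0% = receptor in buffer alone and 100% = receptor with positive control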
eIF4H FP inh: inhibitors of RNA binding by human eIF4H | Q15056 | eIF4H fluorescence polarization binding assay | inhibition, % at 35 µM | 0.94% of 290,000 active;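 further: calls also rest on retests at 20 µM and on dose response follow-up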
Starred values were filed as active, the others as inactive; i = inactive; ? = inconclusive; . = no result shown; + = active, no number; ! = a repeat was not active. In the library only some 1.6% were active in any assay of this set; here they are far more common. Unless noted, how the calls were made is not given here.

SMILES	PABP1 MLLE inh	RBBP9 inhibitor	PABP polyA inh	TCR CD3 inh	eIF4H FP inh
COc1ccc(NC(=O)c2cccc3ccccc23)cc1OC	-1	.	.	-4	.
O=C(COC(=O)c1cccc(F)c1)NC(=O)NC1CCCC1	-6	.	.	-10	.
N#Cc1c(-c2ccccc2Cl)noc1/C=C/Nc1ccc(C(=O)O)cc1	-11	-8	+	-4	52*
COc1ccc(N2Cc3cccc(C(=O)O)c3C2=O)cc1	-4	-6	+	.	93*
Cc1c2ccccc2nc2c(F)c(NC(C)C)c(F)c(F)c12	145	-6	+	-3	82*
COc1cc2c(NCCCCCCO[N+](=O)[O-])ncnc2c(OC)c1OC	.	.	.	-3	.
COC(=O)CSC1=C(C#N)C(=O)NC(c2ccccc2)S1 (stereo not given)	42*	-1	i	3	-5
CC(CS(=O)(=O)c1ccc2c(c1)NC(=O)CS2)C(=O)N1CCN(c2cccc(Cl)c2)CC1 (stereo not given)	-28	.	+	-4	74*
CCC1S/C(=C(\C#N)C(=O)NCc2ccco2)N(c2ccc(F)cc2)C1=O (stereo not given)	3	-4	i	-4	27
CC1CCCCN1C(=O)Cn1nnc(-c2cccnc2)n1 (stereo not given)	49*	-8	i	3	?
COC(=O)CSc1nc(C)cc(C(F)(F)F)c1C#N	1	-3	i	-2	6
Cc1cc(C)c(C#N)c(N2CCN(CCOc3ccc(Cl)cc3)CC2)n1	6	-3	i	0	14
CCCCc1c(O)nc(SCC(=O)c2ccccc2)[nH]c1=O	39*	4	i	-4	-1
CCCc1nc2c(C)cc(Br)cn2c1Cc1ccccc1	7	.	.	4	.
Cc1ccc(NC(=O)CSC(N)=O)cc1Cl	41*	-13	i	3	-2
O=C(NN1C(=O)/C(=C/C=C/c2ccccc2)SC1=S)c1ccncc1	-77	-1	i	-5	2
Nc1[nH]c(C(=O)c2ccc(Br)cc2)c(-c2ccc3ccccc3c2)c1C(=O)NCCc1c[nH]c2ccccc12	.	.	.	-9	.
COc1ccc(C(=O)COC(=O)c2cc(S(=O)(=O)NCc3ccccc3)ccc2O)cc1	-5	-1	+	1	+
Cc1ccc(/C([O-])=C(/C(=S)NCc2ccco2)[n+]2ccccc2)cc1	.	0	+	.	76*
Cc1nc(CCNC(=O)CC2C(=O)NCCN2Cc2ccccc2)sc1C (stereo not given)	38*	.	i	4	7
C=CCN1C[C@H](COC(=O)CSc2ccccc2)Oc2cccc(F)c2S1(=O)=O	.	.	.	-2	.
Nc1[nH]c(C(=O)c2ccc(Br)cc2)c(-c2ccccc2)c1C(=O)NCCc1c[nH]c2ccccc12	.	.	.	-3	.
COC(=O)C1=C(C)NC(=O)/C1=C\c1cc(C)n(-c2ccccc2C)c1C	-13	0	+	1	57*
COC(=O)C1=C(C)N(Cc2ccccc2C(F)(F)F)C(=NCc2ccccc2)NC1c1cccc(C(F)(F)F)c1 (stereo not given)	.	.	.	1	.
Oc1ccc(CCNc2c3ccccc3nc3ccccc23)cc1O	-6	.	i	21*	2
SMILES	PABP1 MLLE inh	RBBP9 inhibitor	PABP polyA inh	TCR CD3 inh	eIF4H FP inh
CSc1ccc(/C=C/c2cc(=O)c3ccccc3[nH]2)cc1	7	-1	i	-7	131*
O=C(NNC(=O)C1[C@H]2CCCC[C@@H]12)c1ccc(=O)oc1 (stereo not given in full)	-21	1	+	6	?
O=C(Nc1ccc2oc(-c3ccc(Cl)c(Cl)c3)nc2c1)c1ncn[nH]1	0	-2	+	-9	?
COc1cccc(C=Nc2ccc(N3CCOCC3)cc2)c1O	6	.	i	4	-12
Cc1cc(=O)n(-c2ccc(C(=O)O)cc2)[nH]1	8	2	+	-2	65*
Nc1ccc2nn(-c3cccc4ccccc34)nc2c1	-22	-7	i	2	91*
COCCNC(=S)NN(c1ccccc1)c1ccccc1	20	2	i	-2	-7
Cc1nn2c3c(cnc2c1-c1ccc(Cl)cc1)C(=O)CC(c1ccco1)C3 (stereo not given)	-2	.	+	-4	61*
Cc1ccccc1N1CCN(C2=NC(=O)/C(=C/c3cn[nH]c3-c3ccccc3)S2)CC1	-3	0	+	8	?
COc1ccc(C(=O)N/C(=C/c2ccco2)C(=O)N2CCCCCC2)cc1	-37	.	+	-5	53
COc1ccccc1Cc1c(-c2ccc(C)cc2)nc2ccc(C)cn12	.	.	.	-7	.
CCCc1nnc(NC(=O)c2c(O)c3cccc4c3n(c2=O)CCC4)s1	.	.	+	.	96*
CCCn1cnc2sc(CC)cc2c1=O	4	-7	i	-7	58*
CN1OC[C@@H]2CN(Cc3ccc4c(c3)OCO4)[C@H](c3ccc(-n4ccnc4)cc3)C[C@@H]21	.	.	.	-4	.
Nc1ccc(N2CCCCCC2)cc1	.	8	+	.	83*
O=C1/C(=C/c2ccco2)Oc2c1ccc(O)c2CN1CCCCC1	70	-2	i	-1	100
CC1(C)C(=O)Nc2ccccc2N1C(=O)COc1ccc(S(=O)(=O)N2CCOCC2)cc1Cl	-20	-7	+	0	64
O=C(Cc1nnc(NC(=O)c2ccccc2)s1)N/N=C/c1cccc(O)c1	-32	.	i	10	-5
Cc1ccc(NC(=O)CN2C(=O)N/C(=C/c3cccn3-c3ccc(C(=O)O)cc3)C2=O)cc1	-12	-3	i	11	88
CCc1cc2c(nc1CC)CCCN2S(=O)(=O)c1c(C)noc1C	.	.	.	-5	.
CCOC(=O)c1c(Nc2ccc(Cl)cc2)sc(/C=C2\C=Nc3ccccc32)c1O	-55	10	+	1	?
Cc1ccc(N(CC(=O)Nc2ccc(-c3nc4ccc(C)cc4s3)cc2)S(C)(=O)=O)cc1	-7	-8	i	-1	-11
CC1CCN(CC(=O)Nc2sc3c(c2C#N)CCC3)CC1	-3	1	i	-5	50*
O=[N+]([O-])c1ccc(-c2nc(=S)c3c(o2)CCCC3)cc1	45*	4	i	3	-6
O=[N+]([O-])c1cccc(I)c1	.	.	.	2	.
O=C(Cc1cnn(-c2ccccc2)c1)c1ccc(O)c(O)c1O	21	-22	+	10	86*
COc1ccc(NC(=S)NC(C)Cc2cccs2)cc1 (stereo not given)	-48	-1	+	-7	108*
COc1ccc2c(c1)[C@@]1(OCCC=C[C@H]1C)C(=O)N2C/C=C(\C)CCC=C(C)C	.	.	.	8	.

High-throughput results as filed in PubChem.
